Where two headings read alike, the source gives them in different places.
Key:
human SERT [1] = molecular target: T1, human SERT (Homo sapiens, UniProt P31645); type: cell-based; details: for increase of rate of peak current recovery from 0 M to 140 mM intracellular Na+ / change of rate of peak current recovery with intracellular Na+ concentration: extracellular Na+ 140 mM; for peak current recovery rate (monoexponential fit): fixed intracellular Na+ 140 mM, K+-free, Fig. 1 G; for dependence of the recovery rates on extracellular Na+ concentration: intracellular Na+ 140 mM, extracellular Na+ 10-140 mM; for change of rate of peak current recovery with intracellular Na+ concentration: 0 to 140 mM intracellular Na+; for kslow of peak current recovery (biexponential fit): after 30 µM substrate, ±SEM
In short: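 GFP-tagged human SERT, tetracycline-inducible, in HEK293 cells seeded at low density 24 h before. Whole-cell voltage clamp with superfused pH 7.4 HEPES buffer. Na+ varied, osmolarity kept by NMDG chloride; intracellular Na+ 0–140 mM at 140 mM external. After 30 µM substrate, 10 µM 5-HT-evoked peak recovery fitted to mono- or biexponential rise; rates ±95% CI, kslow ±SEM; n = 4–7.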

human SERT [2] = molecular target: T1, human SERT; assay: [3H]MPP+ release; type: cell-based; details: 3 µM releaser, 100 µM ouabain; for effect of monensin on efflux of [3H]MPP+: with vs without 10 µM monensin
In short: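 HEK293 cells with inducible GFP-tagged human SERT on poly-D-lysine coverslips (24 h) were preloaded with 0.1 µM [3H]MPP+ for 20 min at 37°C. Superfused with K+-free buffer containing 100 µM ouabain for 40 min, then 2-min fractions: three basal, four with 10 µM monensin or ethanol vehicle, five with 3 µM test compound, three with 1% SDS. Release given as percent [3H]MPP+ over time.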

T1 sequence (P31645 whole entry, the tested form may be a part): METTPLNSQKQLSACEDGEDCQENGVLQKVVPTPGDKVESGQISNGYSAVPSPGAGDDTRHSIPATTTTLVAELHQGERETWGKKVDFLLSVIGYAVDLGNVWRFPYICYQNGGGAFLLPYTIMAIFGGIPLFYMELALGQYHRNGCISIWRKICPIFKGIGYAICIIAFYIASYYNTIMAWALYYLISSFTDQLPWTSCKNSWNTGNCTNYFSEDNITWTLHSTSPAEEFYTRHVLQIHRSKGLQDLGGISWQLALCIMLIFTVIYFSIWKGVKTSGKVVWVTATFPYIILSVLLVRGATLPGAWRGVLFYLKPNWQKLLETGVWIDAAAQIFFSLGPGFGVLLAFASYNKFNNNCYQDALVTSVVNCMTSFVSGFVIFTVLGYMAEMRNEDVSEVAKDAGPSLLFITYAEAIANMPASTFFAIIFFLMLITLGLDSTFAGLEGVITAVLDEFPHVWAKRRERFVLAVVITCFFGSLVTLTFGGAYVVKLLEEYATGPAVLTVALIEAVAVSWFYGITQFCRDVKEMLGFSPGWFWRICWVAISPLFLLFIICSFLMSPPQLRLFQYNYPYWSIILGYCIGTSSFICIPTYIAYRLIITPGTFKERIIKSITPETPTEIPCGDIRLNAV

SMILES	increase of rate of peak current recovery from 0 M to 140 mM intracellular Na+ (human SERT [1]) [fold]	peak current recovery rate (monoexponential fit) (human SERT [1]) [s⁻¹]	dependence of the recovery rates on extracellular Na+ concentration (human SERT [1])	change of rate of peak current recovery with intracellular Na+ concentration (human SERT [1])	effect of monensin on efflux of [3H]MPP+ (human SERT [2])	further results
NCCc1c[nH]c2ccc(O)cc12 [5-HT, 5-hydroxy-tryptamine]	~6.7	4.012 ± 0.211	did not detect any dependence	–	–	–
CC(N)Cc1ccc2ccccc2c1 (centres unmarked) [PAL-287]	–	–	–	did not change with Na^+ concentration	–	–
CCN[C@@H](C)Cc1ccc2ccccc2c1 [PAL-1045]	–	0.025 ± 0.001	–	decreased fourfold	comparable in the absence and presence of monensin	dissociation rate from SERT (human SERT [1]; slow dissociation from the outward-facing conformation, high Na+): ~0.025 s⁻¹
CC(N)Cc1ccc(Cl)cc1 (centres unmarked) [p-chloroamphetamine, para-chloroamphetamine]	~10	–	did not detect any dependence	–	significantly larger efflux	kslow of peak current recovery (biexponential fit) (human SERT [1]; 10 mM Na+e, 140 mM intracellular Na+): 0.35 ± 0.23 s⁻¹; kslow of peak current recovery (biexponential fit) (human SERT [1]; 70 mM Na+e, 140 mM intracellular Na+): 0.10 ± 0.12 s⁻¹; kslow of peak current recovery (biexponential fit) (human SERT [1]; 70 mM Na+i, 140 mM extracellular Na+): 0.50 ± 0.11 s⁻¹; kslow of peak current recovery (biexponential fit) (human SERT [1]; 140 mM Na+e, 140 mM intracellular Na+): 0.49 ± 0.15 s⁻¹; release of [3H]MPP+ (human SERT [2]; no monensin): substantially larger release of [^3H]MPP^+ than PAL-1045
CNC(C)Cc1ccc2ccccc2c1 (centres unmarked) [PAL-1046]	–	–	–	did not change with Na^+ concentration	–	–

Source: paper PMC5839721 (The Journal of General Physiology, 2018)
